Drawing on ChEMBL document CHEMBL3097988, “Synthesis and characterization of new N-(4-(4-chloro-1H-imidazol-1-yl)-3-methoxyphenyl)amide/sulfonamide derivatives as possible antimicrobial and antitubercular agents” (2014), this text covers MIC for 29 molecules.

≈ marks a conversion by molar mass, not a printed value.

The experiment has as its system Mycobacterium tuberculosis. Briefly: Antimicrobial activity against multi drug-resistant Mycobacterium tuberculosis after 7 days by resazurin assay. In kind it is functional. To be noted: 168 h. A digest of the protocol:
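Resazurin microtitre assay. Cultures were grown in Middlebrook 7H9 with 10% OADC and added to fresh medium in 96-well plates. Test compounds came from 2 mg/mL DMF stocks, with DMF-only controls. Plates were incubated 7 days at 37 °C, then resazurin was added and read after 1 h at 37 °C. MIC was the lowest concentration preventing the blue-to-pink change.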
A general note: The colour change of resazurin is a common sign of viable cells or microbes.
In the case of `COc1cc(NS(=O)(=O)c2ccccc2)ccc1-n1cnc(Cl)c1`, the lowest concentration to inhibit growth (MIC) was 25 µg/mL (≈ 68.7 µM).
For the molecule `COc1cc(NC(=O)c2cccc(C(C)C#N)c2)ccc1-n1cnc(Cl)c1` (centres undefined), the MIC (as a rule, the lowest concentration found to suppress growth) is above 50 µg/mL.
To `COc1cc(NS(=O)(=O)c2cccc([N+](=O)[O-])c2Cl)ccc1-n1cnc(Cl)c1` belongs 25 µg/mL (≈ 56.4 µM).
As for `COc1cc(NS(=O)(=O)c2ccco2)ccc1-n1cnc(Cl)c1`, 25 µg/mL (≈ 70.7 µM) was the least that counted as inhibitory (MIC).
Consider `COc1cc(NC(=O)c2c(F)ccc(C(F)(F)F)c2Cl)ccc1-n1cnc(Cl)c1`, for which it took 25 µg/mL (≈ 55.8 µM) to inhibit growth (MIC).
The result for `COc1cc(NC(=O)c2ccc(C(F)(F)F)cc2)ccc1-n1cnc(Cl)c1` reads above 50 µg/mL; that for `COc1cc(NS(=O)(=O)C2(c3ccc(Cl)cc3)CC2)ccc1-n1cnc(Cl)c1`, above 50 µg/mL.
Turning to `COc1cc(NS(=O)(=O)c2cccc(C(C)C#N)c2)ccc1-n1cnc(Cl)c1` (centres undefined), 25 µg/mL (≈ 60 µM) was the least that counted as inhibitory (MIC).
Molecule `COc1cc(F)c(C(=O)Nc2ccc(-n3cnc(Cl)c3)c(OC)c2)c(F)c1` had an MIC above 50 µg/mL.
Take `COc1cc(NS(=O)(=O)c2c(F)ccc(C(F)(F)F)c2Cl)ccc1-n1cnc(Cl)c1`: it took 6.25 µg/mL (≈ 12.9 µM) to inhibit growth (MIC).
Take `COc1cc(NC(=O)Cc2cccc(C(F)(F)F)c2)ccc1-n1cnc(Cl)c1`: the MIC is above 50 µg/mL.
`COc1cc(NS(=O)(=O)c2cc(F)cc(C(F)(F)F)c2)ccc1-n1cnc(Cl)c1` returned a minimum inhibitory concentration (MIC) of 6.25 µg/mL (≈ 13.9 µM).
To `COc1cc(NS(=O)(=O)c2cccs2)ccc1-n1cnc(Cl)c1` belongs above 50 µg/mL; to `COc1cc(NC(=O)c2cccc([N+](=O)[O-])c2Cl)ccc1-n1cnc(Cl)c1`, above 50 µg/mL.
In the case of `COc1cc(NC(=O)C2(c3ccc(Cl)cc3)CC2)ccc1-n1cnc(Cl)c1`, the MIC was determined as 25 µg/mL (≈ 62.1 µM).
In turn, `COc1cc(F)c(S(=O)(=O)Nc2ccc(-n3cnc(Cl)c3)c(OC)c2)c(C(F)(F)F)c1` yielded an MIC of 25 µg/mL (≈ 52.1 µM).
`COc1cc(NS(=O)(=O)Cc2cccc(C(F)(F)F)c2)ccc1-n1cnc(Cl)c1`: the MIC was above 50 µg/mL.
The molecule `COc1cc(NS(=O)(=O)c2ccc(C(F)(F)F)cc2)ccc1-n1cnc(Cl)c1` showed an MIC of 6.25 µg/mL (≈ 14.5 µM).
`COc1cc(NC(=O)c2ccc([N+](=O)[O-])cc2)ccc1-n1cnc(Cl)c1` came in with an MIC above 50 µg/mL.
Consider `CO[C@H]1/C=C/O[C@@]2(C)Oc3c(C)c(O)c4c(O)c(c(/C=N/N5CCN(C)CC5)c(O)c4c3C2=O)NC(=O)/C(C)=C\C=C\[C@H](C)[C@H](O)[C@@H](C)[C@@H](O)[C@@H](C)[C@H](OC(C)=O)[C@@H]1C` [RIFAMPIN], for which the lowest concentration to inhibit growth (MIC) was 25 µg/mL (≈ 30.4 µM).
For `COc1cc(NC(=O)c2ccco2)ccc1-n1cnc(Cl)c1`, the MIC is above 50 µg/mL.
On to `COc1cc(NS(=O)(=O)c2ccc(Cl)cc2Cl)ccc1-n1cnc(Cl)c1`, for which the MIC is above 50 µg/mL.
In the case of `COc1cc(NS(=O)(=O)c2ccc([N+](=O)[O-])cc2)ccc1-n1cnc(Cl)c1`, the MIC amounted to 6.25 µg/mL (≈ 15.3 µM).
Turning to `COc1cc(NC(=O)c2ccccc2)ccc1-n1cnc(Cl)c1`, the MIC stood at 25 µg/mL (≈ 76.3 µM).
Molecule `COc1cc(NC(=O)c2cccs2)ccc1-n1cnc(Cl)c1` had a minimal inhibitory concentration (MIC) above 50 µg/mL.
`COc1ccc(S(=O)(=O)Nc2ccc(-n3cnc(Cl)c3)c(OC)c2)cc1OC` came in with an MIC above 50 µg/mL.
The result for `COc1cc(NC(=O)c2cc(F)cc(C(F)(F)F)c2)ccc1-n1cnc(Cl)c1` reads above 50 µg/mL; that for `NNC(=O)c1ccncc1` [ISONIAZID], 12.5 µg/mL (≈ 91.1 µM); that for `COc1cc(NC(=O)c2ccc(Cl)cc2Cl)ccc1-n1cnc(Cl)c1`, 25 µg/mL (≈ 63 µM).
